Test results taken from PMC10772668 (Clinical and Translational Science, 2023).

Assays:
Type in all cases: in vivo, human
Safety, TEAEs, SAD = assay: Safety, TEAEs, SAD
How it was run: (§1)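 Safety population: all participants exposed to study drug, followed from first dose to the end‑of‑study visit. Assessments covered physical and neurological exams, AEs, SAEs and AESIs (seizure, ALT ≥2×ULN, QTc ≥500 ms, pregnancy, overdose). Lab, vital‑sign and 12‑lead/Holter ECG abnormalities were also recorded. Coding used MedDRA 23.1 (part 1) or 24.0 (part 2), with severity graded 1–4 per FDA guidance. Counts were summarised per dose group, with placebo pooled.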

Safety, TEAEs, PK‐CSF = conditions: for ALT increase (AESI), one participant: PK‐CSF 10 mg
How it was run: as §1

Safety, TEAEs, MAD = assay: Safety, TEAEs, MAD
How it was run: as §1

CYP3A4 = assay: Plasma 4β‐hydroxycholesterol day 14/day 1 ratio; conditions: repeated doses up to 20 mg b.i.d.
How it was run: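 MAD healthy adults received oral capsules (10 or 20 mg q.d., 15 or 20 mg b.i.d.; fasted) or placebo for 14 days. Plasma 4β‑hydroxycholesterol was measured predose on day 1 and day 14, and day 14/day 1 ratios were calculated. Geometric mean of the log‑transformed ratio with 90% CI was obtained by analysis of covariance, per dose group and overall.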

[1] = Overall safety and tolerability, all study parts
How it was run: as §1

CC(C)(C(=O)N1CCOc2c(C#N)cncc2C1)C(F)F [SAR443820]
Any grade ≥3 TEAE, n (%) (Safety, TEAEs, SAD; SAD 10 mg (n = 6)): 0 n (%) | Any treatment‐emergent AESI, n (%) (Safety, TEAEs, SAD; SAD 10 mg (n = 6)): 0 n (%) | Any treatment‐emergent SAE, n (%) (Safety, TEAEs, SAD; SAD 10 mg (n = 6)): 0 n (%) | Any TEAE, n (%) (Safety, TEAEs, SAD; SAD 20 mg (n = 6)): 1 (16.7) n (%) | Any grade ≥3 TEAE, n (%) (Safety, TEAEs, SAD; SAD 20 mg (n = 6)): 0 n (%) | Any treatment‐emergent AESI, n (%) (Safety, TEAEs, SAD; SAD 20 mg (n = 6)): 0 n (%) | Any treatment‐emergent SAE, n (%) (Safety, TEAEs, SAD; SAD 20 mg (n = 6)): 0 n (%) | Any TEAE, n (%) (Safety, TEAEs, SAD; SAD 30 mg (n = 6)): 3 (50.0) n (%) | Any grade ≥3 TEAE, n (%) (Safety, TEAEs, SAD; SAD 30 mg (n = 6)): 0 n (%) | Any treatment‐emergent AESI, n (%) (Safety, TEAEs, SAD; SAD 30 mg (n = 6)): 0 n (%) | Any treatment‐emergent SAE, n (%) (Safety, TEAEs, SAD; SAD 30 mg (n = 6)): 0 n (%) | Any TEAE, n (%) (Safety, TEAEs, SAD; SAD 40 mg (n = 6)): 3 (50.0) n (%) | Any grade ≥3 TEAE, n (%) (Safety, TEAEs, SAD; SAD 40 mg (n = 6)): 0 n (%) | Any treatment‐emergent AESI, n (%) (Safety, TEAEs, SAD; SAD 40 mg (n = 6)): 0 n (%) | Any treatment‐emergent SAE, n (%) (Safety, TEAEs, SAD; SAD 40 mg (n = 6)): 0 n (%) | Any TEAE, n (%) (Safety, TEAEs, PK‐CSF; PK-CSF 10 mg (n = 6)): 4 (66.7) n (%) | Any grade ≥3 TEAE, n (%) (Safety, TEAEs, PK‐CSF; PK-CSF 10 mg (n = 6)): 0 n (%) | Any treatment‐emergent AESI, n (%) (Safety, TEAEs, PK‐CSF; PK-CSF 10 mg (n = 6)): 1 (16.7) n (%) | Any treatment‐emergent SAE, n (%) (Safety, TEAEs, PK‐CSF; PK-CSF 10 mg (n = 6)): 0 n (%) | Any TEAE, n (%) (Safety, TEAEs, PK‐CSF; PK-CSF 40 mg (n = 6)): 6 (100.0) n (%) | Any grade ≥3 TEAE, n (%) (Safety, TEAEs, PK‐CSF; PK-CSF 40 mg (n = 6)): 1 (16.7) n (%) | Any treatment‐emergent AESI, n (%) (Safety, TEAEs, PK‐CSF; PK-CSF 40 mg (n = 6)): 0 n (%) | Any treatment‐emergent SAE, n (%) (Safety, TEAEs, PK‐CSF; PK-CSF 40 mg (n = 6)): 1 (16.7) n (%) | ALT increase (AESI), one participant (Safety, TEAEs, PK‐CSF; day 2): 1.5 ULN | ALT increase (AESI), one participant (Safety, TEAEs, PK‐CSF; day 7 (end‐of‐study visit)): 2.4 ULN | Any TEAE, n (%) (Safety, TEAEs, MAD; MAD 10 mg QD (n = 8)): 4 (50.0) n (%) | Any grade ≥3 TEAE, n (%) (Safety, TEAEs, MAD; MAD 10 mg QD (n = 8)): 0 n (%) | Any treatment‐emergent AESI, n (%) (Safety, TEAEs, MAD; MAD 10 mg QD (n = 8)): 0 n (%) | Any treatment‐emergent SAE, n (%) (Safety, TEAEs, MAD; MAD 10 mg QD (n = 8)): 0 n (%) | Any TEAE, n (%) (Safety, TEAEs, MAD; MAD 15 mg BID (n = 8)): 6 (75.0) n (%) | Any grade ≥3 TEAE, n (%) (Safety, TEAEs, MAD; MAD 15 mg BID (n = 8)): 0 n (%) | Any treatment‐emergent AESI, n (%) (Safety, TEAEs, MAD; MAD 15 mg BID (n = 8)): 1 (12.5) n (%) | Any treatment‐emergent SAE, n (%) (Safety, TEAEs, MAD; MAD 15 mg BID (n = 8)): 0 n (%) | Concomitant AST increase, one participant (Safety, TEAEs, MAD; MAD 15 mg b.i.d.): 1.43 ULN | ALT increase (AESI), one participant (Safety, TEAEs, MAD; MAD 15 mg b.i.d., day 9): 2.29 ULN | ALT increase (AESI), one participant (Safety, TEAEs, MAD; MAD 15 mg b.i.d., day 15 (24 h post last dosing)): 2.71 ULN | Any TEAE, n (%) (Safety, TEAEs, MAD; MAD 20 mg BID (n = 8)): 4 (50.0) n (%) | Any grade ≥3 TEAE, n (%) (Safety, TEAEs, MAD; MAD 20 mg BID (n = 8)): 0 n (%) | Any treatment‐emergent AESI, n (%) (Safety, TEAEs, MAD; MAD 20 mg BID (n = 8)): 0 n (%) | Any treatment‐emergent SAE, n (%) (Safety, TEAEs, MAD; MAD 20 mg BID (n = 8)): 0 n (%) | Any TEAE, n (%) (Safety, TEAEs, MAD; MAD 20 mg QD (n = 8)): 3 (37.5) n (%) | Any grade ≥3 TEAE, n (%) (Safety, TEAEs, MAD; MAD 20 mg QD (n = 8)): 0 n (%) | Any treatment‐emergent AESI, n (%) (Safety, TEAEs, MAD; MAD 20 mg QD (n = 8)): 0 n (%) | Any treatment‐emergent SAE, n (%) (Safety, TEAEs, MAD; MAD 20 mg QD (n = 8)): 0 n (%) | Potential for CYP3A4 induction (CYP3A4): no potential for CYP3A4 induction | Most common AEs ([1]; all study parts): dizziness (SAD) and headache (PK‐CSF and MAD) | Overall tolerability ([1]; healthy participants, single doses up to 40 mg, repeated doses up to 20 mg b.i.d. for 14 days): generally safe and well‐tolerated
